Screening results deposited in PubChem by several laboratories.
Sampled rows, rich in hits. Any-hit rate of the full collection: about 11%.
L major viab = Leishmania major promastigote growth inhibition | Leishmania major promastigotes, resazurin fluorescence viability | inhibition, % at 10 µM | 9% of 200,000 active | AID 1063;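 further: promastigotes grown with compound for 44 hours at 28 °C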
WT yeast gro inh = growth inhibition of WT yeast, mitochondrial fusion screen. AID 1362. mitochondrial fusion phenotypic screen, WT strain. 2.1% of 190,000 active. inhibition, % at 10 µM; in the data active means inhibition above about 58%; tested in S. cerevisiae
G6PDH counter = counter-screen for G6PDH assay hits: L. mesenteroides G6PDH inhibition; inhibition, % at 5 µM; AID 1020; 0.12% of 200,000 active; Purified L. mesenteroides G6PDH, diaphorase/resazurin coupled fluorescence, 45 min
Diaph act CS = diaphorase activation or chemical reduction counter-screen. 0.005% of 190,000 active. activation factor at 20 µM. Diaphorase/resazurin coupled assay, resorufin fluorescence, 16 min; active compounds read high; 1 = vehicle wells, 0 = NADH-free wells;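 active means diaphorase activity raised at least twofold by the compound at 20 µM; inactive means activation factor below 2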
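Material: purified diaphorase enzyme from Clostridium kluyveri; Also added: 0.114 mM NADH and 0.1 mM resazurin, final amounts; Doses: single compound dose of 20 µM, 1% DMSO final; Times: 16 min enzyme reaction, ambient temperature; Detection: resorufin fluorescence, excitation 544 nm, emission 590 nm; Measure: increased resorufin signal from activators or reducing compounds.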
Diaph inh CS = diaphorase inhibition or chemical oxidation counter-screen | diaphorase resazurin-to-resorufin fluorescence, NADH, 16 min; bacterial (C. kluyveri) enzyme, not human | inhibition, % at 20 µM | 0.69% of 190,000 active | AID 1217;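 active means primary screen inhibition at 20 µM above a set limit, cut at about 50% in these data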
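Detection: fluorescence of resorufin formed from resazurin, Ex 544/Em 590 nm; test system: Clostridium kluyveri diaphorase enzyme; amount: 0.14 U/mL diaphorase, enzyme working solution; times: 16-min room-temperature incubation before reading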
A number is an active result. Unless noted, no stated cut-off is given here; in the data, active means inhibition above about 50%; inactive means the rest.

For COc1ccc(CCNS(=O)(=O)c2ccc3c(c2)OCCO3)cc1OC the results were L major viab inactive, WT yeast gro inh inactive, G6PDH counter inactive, Diaph act CS inactive and Diaph inh CS inactive.
Screening CNC(=S)N/N=C/c1ccc(OCC(=O)Nc2c(C)cc(C)cc2C)c(OC)c1 returned L major viab inactive, WT yeast gro inh inactive, G6PDH counter inactive, Diaph act CS inactive and Diaph inh CS inactive.
Screening COCCNC(=O)c1cc2nc(-c3ccc(F)cc3)cc(C(F)(F)F)n2n1 returned L major viab inactive, WT yeast gro inh inactive and G6PDH counter inactive.
`O=C1OC(Oc2ccccc2)(c2ccccc2)c2ccccc21` (configuration not stated) gave L major viab 98, WT yeast gro inh inactive, G6PDH counter inactive, Diaph act CS inactive and Diaph inh CS inactive.
COc1cccc(C2CC(c3cccs3)=NN2C(=S)Nc2ccccc2)c1OC (configuration not stated) was read as L major viab 65, WT yeast gro inh inactive, G6PDH counter inactive, Diaph act CS inactive and Diaph inh CS inactive.
Screening C=CCOc1ccc2ccccc2c1CNCCCN1CCOCC1 returned L major viab inactive, WT yeast gro inh 64, G6PDH counter inactive, Diaph act CS inactive and Diaph inh CS inactive.
`CCC(C)(C)C1CCc2nc3ccccc3c(C(=O)OC(C)C(=O)Nc3c(C)n(C)n(-c4ccccc4)c3=O)c2C1` (configuration not stated) gave L major viab 83.7, WT yeast gro inh inactive, G6PDH counter inactive, Diaph act CS inactive and Diaph inh CS inactive.
COc1ccc(CNC(=S)Nc2cccc(C)c2C)cc1 was read as L major viab inactive, WT yeast gro inh inactive, G6PDH counter inactive, Diaph act CS inactive and Diaph inh CS inactive.
For O=C(Nc1nc(-c2ccccc2)c(-c2ccccc2)s1)c1ccc(S(=O)(=O)N2CCCCC2)cc1 the results were L major viab 98.6, WT yeast gro inh inactive, G6PDH counter inactive, Diaph act CS inactive and Diaph inh CS inactive.
`CC(Oc1cccc2cccnc12)C(=O)N/N=C/c1ccccc1` (configuration not stated) gave L major viab inactive, WT yeast gro inh inactive, G6PDH counter inactive, Diaph act CS inactive and Diaph inh CS inactive.
Cc1cc(Nc2ccccc2)c2c([N+](=O)[O-])ccc(C)c2n1 was read as L major viab inactive, WT yeast gro inh 71, G6PDH counter inactive, Diaph act CS inactive and Diaph inh CS inactive.
For CCOC(=O)c1cc2c(=O)n3cccc(C)c3nc2n(Cc2ccco2)c1=NC(=O)c1cccnc1 the results were L major viab 86.1, WT yeast gro inh inactive, G6PDH counter inactive, Diaph act CS inactive and Diaph inh CS inactive.
For OC(COc1c(Br)cc(Br)cc1Br)CN1CCOCC1 (configuration not stated) the results were L major viab 79, WT yeast gro inh inactive, G6PDH counter inactive, Diaph act CS inactive and Diaph inh CS inactive.
`Cc1ccc(NC(=O)CN(c2ccc(Cl)cc2)S(=O)(=O)c2cc([N+](=O)[O-])ccc2Cl)c(C)c1` gave L major viab 98, WT yeast gro inh inactive, G6PDH counter inactive, Diaph act CS inactive and Diaph inh CS inactive.
Screening C1CCN(c2nc(N3CCCCC3)nc(N3CCNCC3)n2)CC1 returned L major viab 67.6, WT yeast gro inh inactive, G6PDH counter inactive, Diaph act CS inactive and Diaph inh CS inactive.
For O=[N+]([O-])c1cc(/C=N/O)ccc1Oc1ccccc1Cl the results were L major viab inactive, WT yeast gro inh inactive, G6PDH counter inactive, Diaph act CS inactive and Diaph inh CS inactive.
For O=C(CSCc1ccc(Cl)cc1)Nc1ccc(S(=O)(=O)N2CCOCC2)cc1 the results were L major viab 87.6, WT yeast gro inh inactive, G6PDH counter inactive, Diaph act CS inactive and Diaph inh CS inactive.
Screening COc1ccc(CCN2C(=O)C3C4CC(C5C(C(=O)O)=NOC45)C3C2=O)cc1OC (configuration not stated) returned L major viab inactive, WT yeast gro inh inactive, G6PDH counter inactive, Diaph act CS inactive and Diaph inh CS inactive.
COc1cc(C2C=C(c3cccs3)Nc3ncnn32)cc(OC)c1OC (configuration not stated) was read as L major viab inactive, WT yeast gro inh inactive, G6PDH counter inactive, Diaph act CS inactive and Diaph inh CS inactive.
Screening CN(C)c1nc(-c2ccccc2)nc(-c2ccc(Cl)cc2)c1C#N returned L major viab inactive, WT yeast gro inh inactive, G6PDH counter inactive, Diaph act CS inactive and Diaph inh CS inactive.
Screening CCOc1ccc(C(C)=O)cc1CN1C(=O)C(=O)N(CC)C1=O returned L major viab inactive, WT yeast gro inh inactive, G6PDH counter inactive, Diaph act CS inactive and Diaph inh CS inactive.
CCOC(=O)C1CCN(Cc2ccc(F)c(F)c2)CC1 was read as L major viab 80.4, WT yeast gro inh inactive, G6PDH counter inactive, Diaph act CS inactive and Diaph inh CS inactive.
C#CCSc1nc(N)c2c(n1)OC(N)=C(C#N)C2c1cccnc1 (configuration not stated) was read as L major viab 76.0, WT yeast gro inh inactive, G6PDH counter inactive, Diaph act CS inactive and Diaph inh CS inactive.
`CCCNc1nc2c(c(=O)n(C)c(=O)n2C)n1Cc1cccc(C)c1` gave L major viab inactive, WT yeast gro inh inactive, G6PDH counter inactive, Diaph act CS inactive and Diaph inh CS inactive.
For CCOC(=O)C1=C(N)OC(CCl)=C(C#N)C1c1ccsc1 (configuration not stated) the results were L major viab 57, WT yeast gro inh inactive, G6PDH counter inactive, Diaph act CS inactive and Diaph inh CS inactive.
Cn1c(=O)c(=O)n(C)c2cc([N+](=O)[O-])c([N+](=O)[O-])cc21 was read as L major viab 80, WT yeast gro inh inactive, G6PDH counter inactive, Diaph act CS inactive and Diaph inh CS inactive.
For Cn1c(CN2CCN(C(=O)c3ccccc3Cl)CC2)nc2cc([N+](=O)[O-])ccc21 the results were L major viab inactive, WT yeast gro inh inactive, G6PDH counter inactive, Diaph act CS inactive and Diaph inh CS inactive.
For CC1Cc2ccccc2N1CC(=O)NC(=O)NC1CCCC1 (configuration not stated) the results were L major viab 98, WT yeast gro inh inactive, G6PDH counter inactive, Diaph act CS inactive and Diaph inh CS inactive.
`CS(=O)(=O)c1ccccc1-c1nc(-c2ccc([N+](=O)[O-])cc2)no1` gave L major viab inactive, WT yeast gro inh inactive, G6PDH counter inactive, Diaph act CS inactive and Diaph inh CS inactive.
`FC(F)(F)c1cc(-c2ccccc2)nc(NC2CCCC2)n1` gave L major viab inactive, WT yeast gro inh 86.0, G6PDH counter inactive, Diaph act CS inactive and Diaph inh CS inactive.
c1ccc(Cc2nc3ccccc3o2)cc1 was read as L major viab inactive, WT yeast gro inh inactive, G6PDH counter inactive, Diaph act CS inactive and Diaph inh CS inactive.
